Common to all, as to type: functional
Assay [1] deals with HeLa. As to the kind of experiment: Induction of apoptosis in human HeLa cells assessed as increase in intracellular nitric oxide level at 100 uM after 3 hrs by FACS relative to untreated control. Put shortly: (§1)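 HeLa cells at 80% confluence were exposed to 100 µM for 1, 3 or 24 h and then stained with 1 µM DAF-2 for 10 min in the dark. After trypsinization, DAF-2 fluorescence was measured by flow cytometry and taken as fold versus untreated cells. At least three experiments.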

Assay [2] relates to HeLa. As to the kind of experiment: Induction of apoptosis in human HeLa cells assessed as increase caspase 3/7 activities at 100 uM after 12 hrs by FACS relative to control. Put shortly: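 After 3–24 h exposure at 100 µM, HeLa cells were trypsinized. 1 × 10^6 cells in DMEM were mixed 1:1 with Z-DEVD-R110 substrate reagent and incubated 1 h at 37 °C, then washed. Released R110 read per cell by flow cytometry (ex 488/em 520 nm) and expressed as fold over untreated cells. At least three runs.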

For assay [3], the system named is HeLa. The experiment in a line: Cell cycle arrest in human HeLa cells pretreated with 10 uM pifithrin-alpha for 1 hr assessed as G1 phase accumulation at 100 uM after 24 hrs by FACS. Summed up:
(§2)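 HeLa cells pretreated for 1 h with the listed agent (10 mM GSH ethyl ester, 10 µM dexamethasone, 10 µM pifithrin, 100 µM Boc-Asp(OMe)-fmk or 5 µM cyclosporin A), then given 100 µM compound for 24 h. Cells fixed in PBS-MeOH, stained with PI/RNase and analysed by flow cytometry for DNA content. At least three experiments, one representative shown.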

Assay [4] deals with HeLa. The experiment in a line: Induction of apoptosis in human HeLa cells assessed as increase p53 expression at 100 uM after 24 hrs by FACS. Summed up: (§3)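 HeLa seeded at 5 × 10^5 cells/dish 48 h before, in DMEM with 10% FCS; medium renewed at 60% confluence, then 100 µM agent (0.1% DMSO final) for 0–24 h. Pooled floating and adherent cells fixed in 1% paraformaldehyde (15 min, 4 °C), permeabilized in 70% EtOH (30 min, 4 °C), then FITC-conjugated mouse anti-p53 mAb (1 h, 37 °C), PI/RNase counterstain; flow cytometry, % p53-positive cells; ≥3 experiments.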

Assay [5] relates to HeLa. As to the kind of experiment: Cell cycle arrest in human HeLa cells pretreated with 10 uM Dexamethasone for 1 hr assessed as S phase accumulation at 100 uM after 24 hrs by FACS. Summed up: as §2
Assay [6] concerns HeLa. As to the kind of experiment: Induction of apoptosis in human HeLa cells pretreated with 10 uM Dexamethasone for 1 hr at 100 uM after 24 hrs by TUNEL assay. Summed up: (§4)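 HeLa in DMEM/10% FCS, untreated or pretreated 1 h with listed inhibitor, then 100 µM agent (0.1% DMSO final) for 24 h. Pooled cells fixed in 1% paraformaldehyde (30 min, 4 °C), 70% EtOH (30 min, −20 °C); strand breaks labelled with TdT/fluorescein-BrdUTP (1 h, 37 °C), PI/RNase counterstain; flow cytometry, % apoptotic cells; ≥3 experiments.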

Assay [7] concerns HeLa. As to the kind of experiment: Cell cycle arrest in human HeLa cells pretreated with 100 uM Boc-Asp(OMe)-fmk for 1 hr assessed as subG1 phase accumulation at 100 uM after 24 hrs by FACS. Summed up:
as §2
A general note: Flow cytometry measures light scatter and fluorescence of single cells or particles in a stream.

In assay [8] the test system is HeLa. As to the kind of experiment: Cell cycle arrest in human HeLa cells assessed as S phase accumulation at 25 uM after 24 hrs by FACS. Summed up:
(§5)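 HeLa cells seeded 5 × 10^5 per dish 48 h ahead in DMEM with 10% FCS, then exposed to compound for 24 h (DMSO 0.1% final). Adherent and floating cells pooled, fixed in PBS-MeOH (1:2) at 4 °C for at least 18 h, and stained with PI (50 µg/mL) plus RNase A for 30 min at room temperature. Flow cytometry at 488 nm excitation, doublets gated out; phase percentages taken from DNA histograms.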

For assay [9], the system named is HeLa. The experiment in a line: Cell cycle arrest in human HeLa cells pretreated with 10 mM glutathione ethyl ester for 1 hr assessed as S phase accumulation at 100 uM after 24 hrs by FACS. Summed up: as §2
Assay [10] relates to HeLa. As to the kind of experiment: Cell cycle arrest in human HeLa cells pretreated with 10 uM pifithrin-alpha for 1 hr assessed as S phase accumulation at 100 uM after 24 hrs by FACS. Put shortly: as §2
In assay [11] the test system is HeLa. As to the kind of experiment: Cell cycle arrest in human HeLa cells pretreated with 10 uM pifithrin-alpha for 1 hr assessed as G2/M phase accumulation at 100 uM after 24 hrs by FACS. Put shortly:
as §2

Assay [12] has as its system HeLa. The experiment in a line: Cell cycle arrest in human HeLa cells assessed as G2/M phase accumulation at 50 uM after 24 hrs by FACS. Summed up:
as §5

Assay [13] relates to HeLa. The experiment in a line: Cell cycle arrest in human HeLa cells pretreated with 5 uM cyclosporin A for 1 hr assessed as G2/M phase accumulation at 100 uM after 24 hrs by FACS. Put shortly: as §2
The test system of assay [14] is HeLa. As to the kind of experiment: Induction of apoptosis in human HeLa cells assessed as increase in intracellular nitric oxide level at 100 uM after 24 hrs by FACS relative to untreated control. Put shortly:
as §1

The subject of assay [15] is HeLa. The experiment in a line: Induction of apoptosis in human HeLa cells assessed as increase p53 expression at 100 uM after 3 hrs by FACS. Put shortly:
as §3

For assay [16], the system named is HeLa. The experiment in a line: Cell cycle arrest in human HeLa cells pretreated with 100 uM Boc-Asp(OMe)-fmk for 1 hr assessed as G1 phase accumulation at 100 uM after 24 hrs by FACS. Put shortly: as §2
For assay [17], the system named is HeLa. As to the kind of experiment: Cell cycle arrest in human HeLa cells pretreated with 10 mM glutathione ethyl ester for 1 hr assessed as G1 phase accumulation at 100 uM after 24 hrs by FACS. Put shortly: as §2
Assay [18] relates to HeLa. As to the kind of experiment: Cell cycle arrest in human HeLa cells pretreated with 100 uM Boc-Asp(OMe)-fmk for 1 hr assessed as G2/M phase accumulation at 100 uM after 24 hrs by FACS. Summed up: as §2
For assay [19], the system named is HeLa. As to the kind of experiment: Induction of apoptosis in human HeLa cells assessed as increase in intracellular hydrogen peroxide level at 100 uM after 24 hrs by FACS relative to untreated control. Put shortly:
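HeLa cells at 80% confluence were refed and exposed to 100 µM for 1, 3 or 24 h. They were loaded with 10 µM DCFH-DA for 30 min in the dark, trypsinized and resuspended in PBS. DCF fluorescence was measured by flow cytometry and expressed as fold versus untreated cells. At least three experiments.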

For assay [20], the system named is HeLa. As to the kind of experiment: Induction of apoptosis in human HeLa cells pretreated with 10 mM glutathione ethyl ester for 1 hr at 100 uM after 24 hrs by TUNEL assay. Summed up: as §4
For assay [21], the system named is HeLa. The experiment in a line: Induction of apoptosis in human HeLa cells assessed as number of cells with decreased mitochondrial membrane potential at 100 uM after 1 hr by measuring rhodamine 123 fluorescence intensity. The arrangement: scale not given: the % may be the effect or the level left. Summed up: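 Cells in DMEM/10% FCS, medium renewed at 80% confluence, then 100 µM agent (0.1% DMSO final) for 1–24 h. Stained with 5 µM rhodamine 123 for 30 min in the dark, washed, trypsinized and resuspended in PBS; flow cytometry, percentage of cells with weak rhodamine 123 staining (reduced ΔΨm); at least three experiments, representative shown.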

For assay [22], the system named is HeLa. As to the kind of experiment: Cell cycle arrest in human HeLa cells pretreated with 10 uM Dexamethasone for 1 hr assessed as subG1 phase accumulation at 100 uM after 24 hrs by FACS. Summed up:
as §2

`CCCCCCCCCCCCC/C=C(/C(=O)OC)[C@@H](O)C(C)=O` [SECOKOTOMOLIDE A]: the “fold change (FC)” value in [1] is 2.1; in [2] it was 4.6; in assay [14] it was 2.1; in assay [19], 3.9. For the same compound, the Activity is 51.3% in assay [3]; 28.8% in assay [4]; 33.8% in assay [5]; 55.3% in [6]; 74.8% in [7]; 18.1% in assay [8]. For the same compound, the Activity in [9] is reported as 8.4%; in assay [10] it was 48.5%; in assay [11], 0%; in [12], 29%; in assay [13] it was 38.2%; in assay [15], 0.5%. The Activity in assay [16] was 60.6%; in assay [17], 80%; in assay [18], 25.7%; in assay [20], 5.43%; in [21] it was 1.4%; in assay [22], 47.7%.

The values are drawn from ChEMBL document CHEMBL1157968, “Chemical and cytotoxic constituents from the leaves of Cinnamomum kotoense” (2006).
